Experimental data published in ChEMBL document CHEMBL5030505, “Assessment of NR4A Ligands That Directly Bind and Modulate the Orphan Nuclear Receptor Nurr1” (J Med Chem, 2020).
Calls of active or inactive are those of the source. The rule behind the calls is not given here.

What was measured:
Assay type in all cases: cell-based
[1] = tested on: SK-N-BE(2); assay: Cytotoxicity against human SKNBE(2) cells assessed as reduction in cell viability at 1.56 to 6.25 microM incubated for 18 hrs by Cell titer-glo assay; details: dose 1.56-6.25 µM
Summary of the method: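 Cells seeded 1.5 million per 10-cm dish; next day replated at 10,000 cells/well in 384-well format, 4 h, then ligand or vehicle (water, ethanol or DMSO by ligand) added in quadruplicate for 18 h; viability read by CellTiter-Glo luminescence. Mean ± s.e.m. (n=4), generally 2 independent experiments; one-way ANOVA versus vehicle.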

[2] = tested on: SKNBE2; assay: Modulation of Gal4-fused VP16 expressed in SKNBE(2) cells co-transfected with UAS repoter gene assessed as decrease in luciferase activity at 1.56 to 6.25 uM incubated for 18 hrs by luciferase reporter gene assay; details: Human alphaherpesvirus 2, filed as modulator, dose 1.56-6.25 µM
Summary of the method: (§1)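 Constitutive control: cells transfected (Lipofectamine 2000) with Gal4-VP16 expression plasmid (2 μg) plus 5xUAS-luciferase reporter (2 μg), 18 h; replated 10,000 cells/well, 4 h; ligand or vehicle in quadruplicate for 18 h; luciferase read by Britelite Plus; signal as fold change over vehicle-treated cells. Mean ± s.e.m. (n=4); one-way ANOVA versus vehicle.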

[3] = tested on: HEK293T; assay: Modulation of Gal4-fused VP16 expressed in HEK293T cells co-transfected with UAS repoter gene assessed as decrease in luciferase activity at 1.56 to 6.25 uM incubated for 18 hrs by luciferase reporter gene assay; details: Human alphaherpesvirus 2, filed as modulator, dose 1.56-6.25 µM; summary of the method: as §1
[4] = biological target: Nuclear receptor subfamily 4 group A member 2 (Homo sapiens) (UniProt P43354); assay: Modulation of full length human Nurr1 expressed in SKNBE(2) cells co-transfected with RXRalpha and luciferase reporter plasmid harboring NurRE response element assessed as increase in luciferase activity at 1.56 to 6.25 uM incubated for 18 by luciferase reporter gene assay; details: SKNBE2, filed as modulator, dose 1.56-6.25 µM, time 18.0 hrs
[5] = biological target: Nuclear receptor subfamily 4 group A member 2 (Homo sapiens) (UniProt P43354); assay: Modulation of full length human Nurr1 expressed in PC12 cells co-transfected with RXRalpha and luciferase reporter plasmid harboring NurRE response element assessed as increase in luciferase activity at 1.56 to 6.25 uM incubated for 18 by luciferase reporter gene assay; details: PC-12, filed as modulator, dose 1.56-6.25 µM, time 18.0 hrs
[6] = biological target: Nuclear receptor subfamily 4 group A member 2 (Homo sapiens) (UniProt P43354); assay: Modulation of full length human Nurr1 expressed in PC12 cells co-transfected with RXRalpha and luciferase reporter plasmid harboring NBRE response element assessed as decrease in luciferase activity at 1.56 to 6.25 uM incubated for 18 by luciferase reporter gene assay; details: PC-12, filed as modulator, dose 1.56-6.25 µM, time 18.0 hrs
[7] = biological target: Nuclear receptor subfamily 4 group A member 2 (Homo sapiens) (UniProt P43354); assay: Modulation of full length human Nurr1 expressed in PC12 cells co-transfected with RXRalpha and luciferase reporter plasmid harboring NBRE response element assessed as increase in luciferase activity at 1.56 to 6.25 uM incubated for 18 by luciferase reporter gene assay; details: PC-12, filed as modulator, dose 1.56-6.25 µM, time 18.0 hrs
[8] = biological target: Nuclear receptor subfamily 4 group A member 2 (Homo sapiens) (UniProt P43354); assay: Modulation of full length human Nurr1 expressed in HEK293T cells co-transfected with RXRalpha and luciferase reporter plasmid harboring NurRE response element assessed as increase in luciferase activity at 1.56 to 6.25 uM incubated for 18 by luciferase reporter gene assay; details: filed as modulator, dose 1.56-6.25 µM, time 18.0 hrs
[9] = biological target: Nuclear receptor subfamily 4 group A member 2 (Homo sapiens) (UniProt P43354); assay: Modulation of full length human Nurr1 expressed in HEK293T cells co-transfected with RXRalpha and luciferase reporter plasmid harboring NBRE response element assessed as increase in luciferase activity at 1.56 to 6.25 uM incubated for 18 by luciferase reporter gene assay; details: filed as modulator, dose 1.56-6.25 µM, time 18.0 hrs
[10] = biological target: Nuclear receptor subfamily 4 group A member 2 (Homo sapiens) (UniProt P43354); assay: Modulation of full length human Nurr1 expressed in SKNBE(2) cells co-transfected with luciferase reporter plasmid harboring NBRE response element assessed as decrease in luciferase activity at 1.56 to 6.25 uM incubated for 18 by luciferase reporter gene assay; details: SKNBE2, filed as modulator, dose 1.56-6.25 µM, time 18.0 hrs
Summary of the method: (§2)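 Cells transfected (Lipofectamine 2000, 18 h) with full-length Nurr1 expression plasmid (2 μg) and 3xNBRE- or 3xNurRE-luciferase reporter (6 μg), no internal control normalisation; replated 10,000 cells/well, 4 h; ligand or vehicle in quadruplicate for 18 h; Britelite Plus luminescence as fold change over vehicle. Mean ± s.e.m. (n=4); one-way ANOVA versus vehicle.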

[11] = biological target: Nuclear receptor subfamily 4 group A member 2 (Homo sapiens) (UniProt P43354); assay: Modulation of full length human Nurr1 expressed in PC12 cells co-transfected with luciferase reporter plasmid harboring NBRE response element assessed as increase in luciferase activity at 1.56 to 6.25 uM incubated for 18 by luciferase reporter gene assay; details: PC-12, filed as modulator, dose 1.56-6.25 µM, time 18.0 hrs; summary of the method: as §2
[12] = biological target: Nuclear receptor subfamily 4 group A member 2 (Homo sapiens) (UniProt P43354); assay: Modulation of full length human Nurr1 expressed in HEK293T cells co-transfected with luciferase reporter plasmid harboring NurRE response element assessed as decrease in luciferase activity at 1.56 to 6.25 uM incubated for 18 by luciferase reporter gene assay; details: filed as modulator, dose 1.56-6.25 µM, time 18.0 hrs; summary of the method: as §2
[13] = biological target: Nuclear receptor subfamily 4 group A member 2 (Homo sapiens) (UniProt P43354); assay: Modulation of full length human Nurr1 expressed in HEK293T cells co-transfected with luciferase reporter plasmid harboring NBRE response element assessed as decrease in luciferase activity at 1.56 to 6.25 uM incubated for 18 by luciferase reporter gene assay; details: filed as modulator, dose 1.56-6.25 µM, time 18.0 hrs; summary of the method: as §2
[14] = biological target: Nuclear receptor subfamily 4 group A member 2 (Homo sapiens) (UniProt P43354); assay: Modulation of full length human Nurr1 expressed in HEK293T cells co-transfected with luciferase reporter plasmid harboring NBRE response element assessed as increase in luciferase activity at 1.56 to 6.25 uM incubated for 18 by luciferase reporter gene assay; details: filed as modulator, dose 1.56-6.25 µM, time 18.0 hrs; summary of the method: as §2
[15] = tested on: SK-N-BE(2); assay: Cytotoxicity against human SKNBE2 cells assessed as reduction in cell viability at 5 to 100 uM incubated for 18 hrs by Cell titer-glo assay; details: dose 5-100 µM
Summary of the method: (§3)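 Cells seeded at 1.5 million per 10-cm dish. Next day they were replated at 10,000 cells/well and rested 4 h. Ligand or vehicle (water, ethanol or DMSO, by ligand) was added in dose-response format in quadruplicate. After 18 h, viability was read by CellTiter-Glo luminescence. Data are mean ± s.e.m., generally representative of 2 independent experiments. One-way ANOVA versus vehicle.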

[16] = tested on: HEK-293T; assay: Cytotoxicity against human HEK293T cells assessed as reduction in cell viability at 5 to 100 uM incubated for 18 hrs by Cell titer-glo assay; details: dose 5-100 µM; summary of the method: as §3
[17] = tested on: SKNBE2; assay: Modulation of Gal4-fused VP16 expressed in SKNBE2 cells co-transfected with UAS repoter gene assessed as decrease in luciferase activity at 5 to 100 uM incubated for 18 hrs by luciferase reporter gene assay; details: Human alphaherpesvirus 2, filed as modulator, dose 5-100 µM
Summary of the method: (§4)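 Cells in 10-cm dishes were transfected with Gal4-VP16 expression plasmid (2 μg) plus 5xUAS-luciferase reporter (2 μg) for 18 h. They were replated at 10,000 cells/well for 4 h, then given ligand or vehicle (water, ethanol or DMSO) in quadruplicate for 18 h. Luciferase was read with Britelite Plus. Fold change is versus vehicle-treated cells, with one-way ANOVA versus vehicle.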

[18] = tested on: PC-12; assay: Modulation of Gal4-fused VP16 expressed in PC12 cells co-transfected with UAS repoter gene assessed as decrease in luciferase activity at 5 to 100 uM incubated for 18 hrs by luciferase reporter gene assay; details: Human alphaherpesvirus 2, filed as modulator, dose 5-100 µM; summary of the method: as §4
[19] = tested on: HEK293T; assay: Modulation of Gal4-fused VP16 expressed in HEK293T cells co-transfected with UAS repoter gene assessed as decrease in luciferase activity at 5 to 100 uM incubated for 18 hrs by luciferase reporter gene assay; details: Human alphaherpesvirus 2, filed as modulator, dose 5-100 µM; summary of the method: as §4

Nuclear receptor subfamily 4 group A member 2 (Homo sapiens), sequence (P43354 whole entry): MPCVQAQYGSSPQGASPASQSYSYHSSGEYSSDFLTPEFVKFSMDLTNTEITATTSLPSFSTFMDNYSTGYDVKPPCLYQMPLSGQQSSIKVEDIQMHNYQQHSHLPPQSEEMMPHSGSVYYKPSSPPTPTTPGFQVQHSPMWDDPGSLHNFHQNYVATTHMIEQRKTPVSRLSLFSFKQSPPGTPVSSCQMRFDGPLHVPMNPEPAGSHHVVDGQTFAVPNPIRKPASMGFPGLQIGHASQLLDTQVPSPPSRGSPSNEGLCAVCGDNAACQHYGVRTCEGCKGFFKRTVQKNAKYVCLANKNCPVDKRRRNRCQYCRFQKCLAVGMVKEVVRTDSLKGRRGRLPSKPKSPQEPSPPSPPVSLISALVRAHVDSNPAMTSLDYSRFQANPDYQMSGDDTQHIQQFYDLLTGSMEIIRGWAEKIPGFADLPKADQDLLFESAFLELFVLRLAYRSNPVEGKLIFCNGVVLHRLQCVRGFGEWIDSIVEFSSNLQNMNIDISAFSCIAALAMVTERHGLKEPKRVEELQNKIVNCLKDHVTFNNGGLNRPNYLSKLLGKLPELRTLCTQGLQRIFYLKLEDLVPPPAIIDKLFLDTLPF

CC1=C(O)C(=O)C=C2C1=CC=C1[C@@]2(C)CC[C@@]2(C)[C@@H]3C[C@](C)(C(=O)O)CC[C@]3(C)CC[C@]12C [CELASTROL]
Activity [1]: Toxic | Activity [2]: Active | Activity [3]: Active | Activity [4]: Active | Activity [5]: Active | Activity [6]: Active | Activity [7]: Active | Activity [8]: Active | Activity [9]: Active | Activity [10]: Active | Activity [11]: Active | Activity [12]: Active | Activity [13]: Active | Activity [14]: Active

CCCCCCCC(=O)c1c(O)cc(O)cc1CC(=O)OCC [CYTOSPORONE B]
Activity [15]: Toxic | Activity [16]: Toxic | Activity [17]: Active | Activity [18]: Active | Activity [19]: Active
